proCasp7 act: activates human procaspase-7, counter-screen for procaspase-3 activators. P55210. 330,000 compounds, 0.093% hits. AID 463210. recombinant procaspase-7, Ac-DEVD-pNA absorbance 405 nm; D23A/D198A/D206A triple mutant, cannot self-cleave; scale: DMSO 0, 5 µM enzyme 100. activation, % at 8.5 µM;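 active means percent activation above the screen-wide mean plus 3 SD, cut at about 25% in these data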
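System: Procaspase-7 triple mutant (PC-7 D3A); measure: % activation from two-timepoint absorbance difference, scaled to controls; times: 1 h compound preincubation, 2 h substrate cleavage, 25 °C; also added: Ac-DEVD-pNA substrate, 400 µM as added; measured by: Epi-absorbance of released pNA at 405 nm, two timepoints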
procasp3 activ: activators of human procaspase-3. P42574. recombinant procaspase-3 D3A, Ac-DEVD-pNA absorbance 405 nm. activation, % at 8.5 µM. 330,000 compounds, 0.11% hits;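 active means activation above the mean of all tested compounds plus 3 SD, cut at about 21% in these data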
Target sequence (P42574 whole entry D9A/D28A/D175A): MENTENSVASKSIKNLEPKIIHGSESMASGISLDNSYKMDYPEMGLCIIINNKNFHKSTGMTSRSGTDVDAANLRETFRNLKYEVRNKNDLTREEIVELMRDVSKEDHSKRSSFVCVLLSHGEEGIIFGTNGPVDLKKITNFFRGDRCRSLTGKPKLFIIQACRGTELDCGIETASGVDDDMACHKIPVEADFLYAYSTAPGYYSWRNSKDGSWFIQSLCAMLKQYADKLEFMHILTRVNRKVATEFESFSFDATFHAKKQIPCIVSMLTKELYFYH
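Assay system: Autoprocessing-dead procaspase-3 D3A mutant enzyme; also added: Ac-DEVD-pNA; doses: one concentration, 8.5 µM nominal, 0.8% DMSO; times: 1 h compound preincubation, 2 h substrate hydrolysis at 25 °C; technique: 405 nm absorbance of p-nitroaniline, reads at 0 and 120 min; measure: % activation between DMSO and enzyme-spiked controls; repeats: single replicate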
IDE cell inh: inhibits human insulin-degrading enzyme in HEK cells; inhibition, % at 5.59 µM; P14735; FAbetaB cleavage, fluorescence polarization; 320,000 compounds, 0.41% hits; AID 434962;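 active means percent inhibition above the average of all tested compounds plus 3 SD, set per screening campaign, cut at about 16% in these data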;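 further: IDE supplied by intact live HEK cells; FP after avidin binding of uncleaved biotin substrate so inhibition keeps polarization high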
IDE cell activ: boosts human insulin-degrading enzyme activity in HEK cells; P14735; FAbeta-B cleavage, fluorescence polarization; 0% vehicle, 100% cell-free pure enzyme wells; activation, % at 5.96 µM; 340,000 compounds, 0.073% hits; AID 493087;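 active means activation above the mean of all tested compounds plus 3 SD, set per screening campaign, cut at about 17% in these data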
UBC13 inh: human UBC13 polyubiquitination inhibition | AID 485273 | inhibition, % at 20 µM | UBC13 polyubiquitin chain formation, TR-FRET | 330,000 compounds, 0.47% hits | P61088; in the data active means inhibition above about 45%, passing the limit was not always enough
PHOSPHO1 block: inhibitors of human PHOSPHO1 phosphatase | Q8TCT1 | recombinant PHOSPHO1, absorbance phosphatase assay | inhibition, % at 13.3 µM | 290,000 compounds, 1.1% hits; in the data active means inhibition above about 60%
Target sequence (Q8TCT1 whole entry, looked up): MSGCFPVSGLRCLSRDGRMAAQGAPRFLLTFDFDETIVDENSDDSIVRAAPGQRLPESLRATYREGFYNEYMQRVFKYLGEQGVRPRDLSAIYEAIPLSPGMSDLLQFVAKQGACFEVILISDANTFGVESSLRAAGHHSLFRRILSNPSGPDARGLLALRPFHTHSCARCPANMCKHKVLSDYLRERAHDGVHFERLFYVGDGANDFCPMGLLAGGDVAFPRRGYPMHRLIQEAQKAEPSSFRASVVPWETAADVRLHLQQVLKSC
Hits are given with their value. A selection: hits, their analogues and other compounds. The true share with any hit is near 1.9%.

`Cc1cccc(-n2ccnc2SCC(=O)Nc2ccc3c(c2)OCCO3)c1` gave proCasp7 act inactive, procasp3 activ inactive, IDE cell inh inactive, IDE cell activ inactive, UBC13 inh inactive and PHOSPHO1 block inactive.
Screening CC1(C)Oc2ccc3ccc(=O)oc3c2/C(=C/N)C1=O returned proCasp7 act inactive, procasp3 activ inactive, IDE cell inh inactive, IDE cell activ inactive, UBC13 inh inactive and PHOSPHO1 block 73.
Cc1ccc(S(=O)(=O)N2CCCCC2C(=O)N2CCN(C)CC2)cc1 (stereo unspecified) was read as proCasp7 act inactive, procasp3 activ inactive, IDE cell inh inactive, IDE cell activ inactive, UBC13 inh inactive and PHOSPHO1 block 61.5.
Screening CCn1c(COc2cccc(C)c2)nnc1SCC(=O)CC(=O)Nc1ccccc1OC returned proCasp7 act inactive, procasp3 activ inactive, IDE cell inh inactive, IDE cell activ inactive, UBC13 inh inactive and PHOSPHO1 block 93.3.
CCCCOc1ccc(C)cc1CN(CCO)CCO was read as proCasp7 act inactive, procasp3 activ inactive, IDE cell inh inactive, IDE cell activ inactive, UBC13 inh inactive and PHOSPHO1 block inactive.
`COc1ccc(S(=O)(=O)N2CCN(Cc3cc(OC)c(OC)c(OC)c3)CC2)cc1` gave IDE cell activ inactive, UBC13 inh inactive and PHOSPHO1 block inactive.
Screening CN(C)CCCNC(=O)/C(=C\c1ccc(-c2cccc([N+](=O)[O-])c2)o1)NC(=O)c1ccccc1 returned proCasp7 act inactive, procasp3 activ inactive, IDE cell inh inactive, IDE cell activ inactive, UBC13 inh inactive and PHOSPHO1 block inactive.
`O=C(c1ccc2c(c1)OCCO2)C1CCN(C(=O)Nc2ccccc2F)CC1` gave proCasp7 act inactive, procasp3 activ inactive, IDE cell inh inactive, IDE cell activ inactive, UBC13 inh inactive and PHOSPHO1 block inactive.
`Cc1ccc(C(=O)CSc2n[nH]c(C)n2)cc1` gave proCasp7 act inactive, procasp3 activ inactive, IDE cell inh inactive, IDE cell activ inactive, UBC13 inh inactive and PHOSPHO1 block 92.
`O=C(CSc1nccn1-c1ccc(Cl)cc1)Nc1ccc2c(c1)OCO2` gave proCasp7 act inactive, procasp3 activ inactive, IDE cell inh inactive, IDE cell activ inactive, UBC13 inh inactive and PHOSPHO1 block 88.9.
O=C1C(c2ccccc2)C2C=CC(C2)N1O (stereo unspecified) was read as IDE cell activ inactive.
For c1cn2c(NC3CCCCC3)c(-c3ccc(SC4CCCCC4)cc3)nc2cn1 the results were proCasp7 act inactive, procasp3 activ inactive, IDE cell inh inactive, IDE cell activ inactive and UBC13 inh inactive.
`Cc1cccc(NC(=S)NNC(=S)NCc2ccccc2)c1` gave proCasp7 act inactive, procasp3 activ inactive, IDE cell inh inactive, IDE cell activ inactive, UBC13 inh inactive and PHOSPHO1 block 77.5.
`CCOC(=O)c1c(NC(=O)CSc2nnc(Cc3ccccc3)o2)sc(C(C)=O)c1C` gave proCasp7 act inactive, procasp3 activ inactive, IDE cell inh inactive, IDE cell activ inactive, UBC13 inh inactive and PHOSPHO1 block inactive.
COc1cc(/C=C/C(=O)O)cc(S(=O)(=O)Nc2ccc(S(=O)(=O)N3CCCCC3)cc2)c1OC was read as IDE cell activ inactive and UBC13 inh inactive.
For Cc1cc(N/N=C/c2ccc(F)cc2)nc(-n2nc(C)cc2C)n1 the results were proCasp7 act inactive, procasp3 activ inactive, IDE cell inh inactive, UBC13 inh inactive and PHOSPHO1 block inactive.
Screening Cc1cccc(OCC(=O)OC(C)C(=O)Nc2ccc(Cl)cn2)c1 (stereo unspecified) returned proCasp7 act inactive, procasp3 activ inactive, IDE cell inh inactive, IDE cell activ inactive and UBC13 inh inactive.
Screening CCOc1cc(CNCc2cccnc2)ccc1OCC(=O)NC(C)(C)C returned proCasp7 act inactive, procasp3 activ inactive, IDE cell inh inactive, IDE cell activ inactive, UBC13 inh inactive and PHOSPHO1 block 72.9.
Screening Cc1onc(-c2ccccc2)c1C(=O)Nc1ccc(Br)cc1Cl returned proCasp7 act inactive, procasp3 activ inactive, IDE cell inh inactive, IDE cell activ inactive, UBC13 inh inactive and PHOSPHO1 block inactive.
For COc1ccccc1OCC(=O)NNC(=S)NC(=O)c1ccco1 the results were proCasp7 act inactive, procasp3 activ inactive, IDE cell inh inactive, IDE cell activ inactive, UBC13 inh inactive and PHOSPHO1 block 94.6.
`C/C(=N\NC(=O)c1cc(C)oc1C)c1ccc(C)c([N+](=O)[O-])c1` gave proCasp7 act inactive, procasp3 activ inactive, IDE cell inh inactive, IDE cell activ inactive and UBC13 inh inactive.
For N#CCCn1c(SCC(=O)N2CCN(S(=O)(=O)c3ccccc3)CC2)nc2ccccc21 the results were proCasp7 act inactive, procasp3 activ inactive, IDE cell inh inactive, IDE cell activ inactive, UBC13 inh inactive and PHOSPHO1 block 86.
`Cc1c2cc(O)c(=O)cc-2oc2cc(O)c(O)cc12` gave proCasp7 act inactive, procasp3 activ inactive, IDE cell inh inactive, IDE cell activ inactive, UBC13 inh inconclusive and PHOSPHO1 block inactive.
Screening CCOC(=O)c1sc(NC(=O)CSc2nnc(Cc3ccccc3)o2)c(C#N)c1C returned proCasp7 act inactive, procasp3 activ inactive, IDE cell inh inactive, IDE cell activ inactive, UBC13 inh inactive and PHOSPHO1 block 86.1.
Screening Cc1cc2c(cc3c(=O)n(CC(=O)NCCCN4CC(C)CC(C)C4)ncn32)s1 (stereo unspecified) returned proCasp7 act inactive, procasp3 activ inactive, IDE cell inh inactive, IDE cell activ inactive, UBC13 inh inactive and PHOSPHO1 block 69.0.
COCCCNc1nc(=S)[nH]c2cc(OC)c(OC)cc12 was read as proCasp7 act inactive, procasp3 activ inactive, IDE cell inh inactive, IDE cell activ inactive, UBC13 inh inactive and PHOSPHO1 block 82.
For CCOc1ccc(CCNC(=O)Cn2ncn3nc(-c4ccc(OC)cc4)cc3c2=O)cc1OCC the results were proCasp7 act inactive, procasp3 activ inactive, IDE cell inh inactive, IDE cell activ inactive, UBC13 inh inactive and PHOSPHO1 block inactive.
`CCC(O)CNC(=O)CCc1nnc(C2(c3ccc(Cl)cc3)CCC2)o1` (stereo unspecified) gave proCasp7 act inactive, procasp3 activ inactive, IDE cell inh inactive, IDE cell activ inactive, UBC13 inh inactive and PHOSPHO1 block 60.1.
Screening Cc1cc(/C([O-])=C(/C(=S)Nc2ccccc2)[n+]2ccccc2)c(C)n1-c1ccccc1 returned proCasp7 act inactive, procasp3 activ inactive, IDE cell inh inactive, IDE cell activ inactive, UBC13 inh inactive and PHOSPHO1 block inactive.
